According to ChEMBL document CHEMBL1126896, “Preparation and anti-HIV activity of O-acylated heparin and dermatan sulfate derivatives with low anticoagulant effect” (J Med Chem, 1993):

Experiments:
[1] = test system: Human immunodeficiency virus 2; assay: Antiviral activity against HIV-2 infected with LAV-2 EHO; assay type: functional, organism-based
HuT78 [2] = assay: Giant-cell formation between persistently HIV-1 infected HUT-78 cells and uninfected MOLT-4 cells; assay type: functional, cell-based; conditions: Homo sapiens, HuT78; read-out: EC50
Method in brief: (§1)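 MOLT-4 cells were co-cultured with an equal number of HUT-78 cells persistently infected with HIV-1 IIIB or HIV-2 ROD, with varying compound concentrations. Syncytia were counted by flow cytofluorography after 24 h. EC50 is the concentration giving 50% protection against giant-cell formation.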

HuT78 [3] = assay: Giant-cell formation between persistently HIV-2 infected HUT-78 cells and uninfected MOLT-4 cells; assay type: functional, cell-based; conditions: Homo sapiens, HuT78; read-out: EC50; method in brief: as §1
[4] = test system: Human immunodeficiency virus 1; assay: Antiviral activity against HIV-1 infected with HIV-1HE; assay type: functional, organism-based
[5] = test system: Human immunodeficiency virus 1; assay: Antiviral activity against HIV-1 infected with […]; assay type: functional, organism-based
[6] = test system: Human immunodeficiency virus 1; assay: Antiviral activity against HIV-1 infected with HTLVIIIB; assay type: functional, organism-based
[7] = test system: Human immunodeficiency virus 1; assay: Antiviral activity against HIV-1 infected with HTLVIIIB (TIBO); assay type: functional, organism-based
[8] = test system: Human immunodeficiency virus 2; assay: Antiviral activity against HIV-2 infected with LAV-2 ROD; assay type: functional, organism-based
[9] = In vitro anticoagulant activity determined by clotting test of activated partial thromboplastin time (APTT) on a pool of human plasma; assay type: functional
Method in brief: (§2)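 Activated partial thromboplastin time clotting test on pooled human plasma, run on an automatic coagulometer. Activities were calculated according to the European Pharmacopoeia.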

MT4 [10] = assay: Effective concentration to achieve 50% protection of MT-4 cells against the cytopathic effect of HIV-1; assay type: functional, cell-based; conditions: Homo sapiens, MT4; read-out: EC50
MT4 [11] = assay: Effective concentration to achieve 50% protection of MT-4 cells against the cytopathic effect of HIV-2; assay type: functional, cell-based; conditions: Homo sapiens, MT4; read-out: EC50
[12] = test system: Simian immunodeficiency virus; assay: Antiviral activity against SIV; assay type: functional, organism-based
MT4 [13] = assay: Selectivity index for CC50 (cytotoxic concentration based on the reduction of the viability of mock-infected MT-4 cells) to that of EC50 against HIV-1; assay type: functional
Method in brief: (§3)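 MT-4 cells at 3 × 10^5 cells/mL were infected with HIV-1 IIIB or HIV-2 ROD at 100 CCID50/mL, or mock-infected, alongside serial compound dilutions. Viability was read by MTT after 5 days at 37 °C. CC50 comes from mock-infected cells and EC50 from protection against cytopathicity. Index = CC50/EC50.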

MT4 [14] = assay: Selectivity index for CC50 (cytotoxic concentration based on reduction of viability of mock-infected MT-4 cells) to that of EC50 against HIV-2; assay type: functional; method in brief: as §3
[15] = In vitro anticoagulant activity was determined by the clotting test of activated partial thromboplastin time (APTT) on a pool of human plasma; 1-2; assay type: functional; method in brief: as §2

Row | EC50 [1] | EC50 [4] | EC50 [5] | EC50 [6] | EC50 [7] | EC50 [8] | EC50 [12] | SMILES | EC50 (HuT78 [2]) | EC50 (HuT78 [3]) | APTT [9] | EC50 (MT4 [10]) | EC50 (MT4 [11]) | Selectivity index (MT4 [13]) | Selectivity index (MT4 [14]) | APTT [15]
1 | 1.3 µg/mL | 1.1 µg/mL | 0.2 µg/mL | 0.2 µg/mL | 0.7 µg/mL | 0.9 µg/mL | 10.2 µg/mL | CCCC(=O)OC/C(=C\C(=O)OCc1ccccc1)OC1OC(COS(=O)(=O)[O-])C(OC2OC(C(=O)OCc3ccccc3)C(OC3OC(COS(=O)(=O)[O-])C(OC4OC(C(=O)OCc5ccccc5)C(OC5OC(COS(=O)(=O)[O-])C(O)C(OC(=O)CCC)C5NS(=O)(=O)[O-])C(OC(=O)CCC)C4OS(=O)(=O)[O-])C(OC(=O)CCC)C3NS(=O)(=O)[O-])C(OC(=O)CCC)C2OS(=O)(=O)[O-])C(OC(=O)CCC)C1NS(=O)(=O)[O-].[Na+].[Na+].[Na+].[Na+].[Na+].[Na+].[Na+].[Na+] (stereo unspecified) | 1 µg/mL | 1 µg/mL | 4 IU mg-1 | 0.36 µg/mL | 0.42 µg/mL | >1389 | >1190 | 
2 |  |  |  |  |  |  |  | COC1C(NC(C)=O)C(OC2C(C(=O)[O-])OC(OC3C(NC(C)=O)C(OC4C(C(=O)[O-])OC(C)C(O)C4O)OC(CO)C3OS(=O)(=O)[O-])C(O)C2O)OC(CO)C1OS(=O)(=O)[O-].[Na+].[Na+].[Na+].[Na+] (stereo unspecified) | > 500 µg/mL |  |  | > 625 µg/mL | > 625 µg/mL |  |  | 1 IU mg-1
3 | 4.3 µg/mL | 1.5 µg/mL | 1.3 µg/mL | 0.5 µg/mL | 0.6 µg/mL | 2.2 µg/mL | 7.4 µg/mL | CC(=O)OC/C(=C\C(=O)[O-])OC1OC(COS(=O)(=O)[O-])C(OC2OC(C(=O)[O-])C(OC3OC(COS(=O)(=O)[O-])C(OC4OC(C(=O)[O-])C(OC5OC(CS(=O)(=O)[O-])C(O)C(OC(C)=O)C5NS(=O)(=O)[O-])C(OC(C)=O)C4OS(=O)(=O)[O-])C(OC(C)=O)C3NS(=O)(=O)[O-])C(OC(C)=O)C2OS(=O)(=O)[O-])C(OC(C)=O)C1NS(=O)(=O)[O-].[Na+].[Na+].[Na+].[Na+].[Na+].[Na+].[Na+].[Na+].[Na+].[Na+].[Na+] (stereo unspecified) | 165 µg/mL |  | 10 IU mg-1 | 0.53 µg/mL | 0.59 µg/mL | >943 | >847 | 
